Results as given in publication PMC3472112 (Structure (London, England : 1993), 2012).
Read-outs that look alike come from different tables or passages of the source. Each block holds one molecule with its values, some of them ahead of it.

What was measured:
Tm0922 = biological target: T1, Tm0922 (Thermotoga maritima, UniProt Q9X024); assay: isothermal titration calorimetry; format: binding
T1 sequence (Q9X024 1-490): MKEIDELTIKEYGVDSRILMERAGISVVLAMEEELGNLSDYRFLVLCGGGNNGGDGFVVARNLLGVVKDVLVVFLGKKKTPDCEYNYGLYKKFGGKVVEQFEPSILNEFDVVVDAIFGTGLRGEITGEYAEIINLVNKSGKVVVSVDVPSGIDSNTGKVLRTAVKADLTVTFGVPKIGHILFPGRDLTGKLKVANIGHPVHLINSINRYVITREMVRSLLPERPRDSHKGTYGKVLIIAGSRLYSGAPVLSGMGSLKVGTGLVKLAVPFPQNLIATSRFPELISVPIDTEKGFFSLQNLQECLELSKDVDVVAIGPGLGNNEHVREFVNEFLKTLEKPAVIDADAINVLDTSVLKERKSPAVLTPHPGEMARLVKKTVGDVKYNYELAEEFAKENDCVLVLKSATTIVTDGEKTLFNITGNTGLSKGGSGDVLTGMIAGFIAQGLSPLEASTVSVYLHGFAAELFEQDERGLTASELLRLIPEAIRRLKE
In short: (§1)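 Isothermal titrations were run at 25°C, with Tm0922 also tested at 55°C, in 100 mM HEPES pH 7.5 with 100 mM NaCl. Purified protein was in the cell at 70-130 μM. Metabolite ligands from the NAD-related and thymine-related sets were titrated to final concentrations 1.2 to 5 times the protein concentration. Binding parameters were taken from curves fitted to the titration profiles.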

YxkO [1] = biological target: T2, YxkO (Bacillus subtilis, UniProt P94368); assay: crystal structure; details: ATP-binding site, Mg2+
T2 sequence (P94368 1-276): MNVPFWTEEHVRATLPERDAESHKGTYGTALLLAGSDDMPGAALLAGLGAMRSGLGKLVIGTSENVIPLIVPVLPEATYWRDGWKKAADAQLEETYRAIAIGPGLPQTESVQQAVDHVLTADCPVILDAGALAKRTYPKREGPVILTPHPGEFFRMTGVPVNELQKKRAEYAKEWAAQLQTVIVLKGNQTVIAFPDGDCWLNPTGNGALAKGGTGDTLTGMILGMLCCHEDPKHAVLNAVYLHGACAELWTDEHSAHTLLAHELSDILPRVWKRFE

YxkO [2] = biological target: T2, YxkO; assay: isothermal titration calorimetry; format: binding
In short: as §1

AI-BP = biological target: T3, AI-BP (Mus musculus, UniProt Q8K4Z3); assay: isothermal titration calorimetry; format: binding; details: 100 mM HEPES pH 7.5, 100 mM NaCl, 25°C
T3 sequence (Q8K4Z3 25-282): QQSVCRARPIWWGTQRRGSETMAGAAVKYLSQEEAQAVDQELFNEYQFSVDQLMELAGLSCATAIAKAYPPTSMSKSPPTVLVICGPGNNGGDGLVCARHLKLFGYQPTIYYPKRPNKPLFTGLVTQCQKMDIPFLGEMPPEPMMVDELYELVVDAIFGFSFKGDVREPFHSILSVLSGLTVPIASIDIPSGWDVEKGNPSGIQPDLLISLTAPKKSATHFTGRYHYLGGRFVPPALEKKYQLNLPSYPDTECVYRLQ
In short: as §1

YxkO [3] = biological target: T2, YxkO; assay: crystal structure; format: binding; details: kinase substrate site, AMP/Mg2+ in ATP site; dehydratase substrate
purified protein [4] = substrate: Nc1ncnc2c1ncn2[C@@H]1O[C@H](COP(=O)(O)OP(=O)(O)O)[C@@H](O)[C@H]1O; assay: purified protein; format: biochemical, Bacillus subtilis; details: co-substrate NADHX, 25°C, varied: cofactor
purified protein [5] = substrate: NC(=O)C1=CN([C@@H]2O[C@H](COP(=O)(O)OP(=O)(O)OC[C@H]3O[C@@H](n4cnc5c(N)ncnc54)[C@H](O)[C@@H]3O)[C@@H](O)[C@H]2O)C(O)CC1; assay: purified protein; format: biochemical, Bacillus subtilis; details: co-substrate ADP, 25°C

Kd (Tm0922): 6 ± 0.9 µM
Molecule: NC(=O)c1ccc[n+]([C@@H]2O[C@H](COP(=O)(O)OP(=O)(O)OC[C@H]3O[C@@H](n4cnc5c(N)ncnc54)[C@H](OP(=O)(O)O)[C@@H]3O)[C@@H](O)[C@H]2O)c1 [NADP]

Kd (Tm0922): 105 ± 11.1 µM
Molecule: Nc1ncnc2c1ncn2[C@@H]1O[C@H](COP(=O)(O)OP(=O)(O)OC[C@H]2O[C@@H]([n+]3cccc(C(=O)O)c3)[C@H](O)[C@@H]2O)[C@@H](O)[C@H]1OP(=O)(O)O [NAADP]

Kd (YxkO [2]): 9.6 ± 0.7 µM
Molecule: NC(=O)C1=CN([C@@H]2O[C@H](COP(=O)(O)OP(=O)(O)OC[C@H]3O[C@@H](n4cnc5c(N)ncnc54)[C@H](O)[C@@H]3O)[C@@H](O)[C@H]2O)C=CC1 [NADH]

Kd (Tm0922): 5.3 ± 1.2 µM
Molecule: NC(=O)C1=CN([C@@H]2O[C@H](COP(=O)(O)OP(=O)(O)OC[C@H]3O[C@@H](n4cnc5c(N)ncnc54)[C@H](OP(=O)(O)O)[C@@H]3O)[C@@H](O)[C@H]2O)C=CC1 [NADPH]

The remaining lines, values behind:

Molecule: NC(=O)c1ccc[n+]([C@@H]2O[C@H](COP(=O)(O)OP(=O)(O)OC[C@H]3O[C@@H](n4cnc5c(N)ncnc54)[C@H](O)[C@@H]3O)[C@@H](O)[C@H]2O)c1 [NAD]
crystal structure (cocktail soak) (YxkO [1]): YxkO and Tm0922 crystals soaked with cocktail G contained NAD in the predicted ATP-binding site

Molecule: Nc1ncnc2c1ncn2[C@@H]1O[C@H](COP(=O)(O)OP(=O)(O)OP(=O)(O)O)[C@@H](O)[C@H]1O [ATP]
Kd (YxkO [2]): 595 ± 134 µM

Molecule: Nc1ncnc2c1ncn2[C@@H]1O[C@H](COP(=O)(O)OP(=O)([O-])OC[C@H]2O[C@@H]([n+]3cccc(C(=O)O)c3)[C@H](O)[C@@H]2O)[C@@H](O)[C@H]1O [NAAD]
crystal structure (cocktail soak) (YxkO [1]): nicotinic acid adenine dinucleotide (NAAD) is bound in the same position

Molecule: Nc1ncnc2c1ncn2[C@@H]1O[C@H](COP(=O)(O)OP(=O)(O)OC[C@H]2OC(O)[C@H](O)[C@@H]2O)[C@@H](O)[C@H]1O (stereo partly shown) [ADPR]
Kd (Tm0922; 100 mM HEPES pH 7.5, 100 mM NaCl, 25°C (55°C also tested), likely YjeF_N site): 5.1 ± 0.4 µM
Kd (AI-BP): 451 ± 30.8 µM

Molecule: NC(=O)C1=CN([C@@H]2O[C@H](COP(=O)(O)OP(=O)(O)OC[C@H]3O[C@@H](n4cnc5c(N)ncnc54)[C@H](OP(=O)(O)O)[C@@H]3O)[C@@H](O)[C@H]2O)C(O)CC1 (stereo partly shown) [NADPHX]
crystal structure (ATP/Mg2+ co-crystal soaked with NADPH) (YxkO [3]): Coordination of NADPHX in the active site of YxkO

B1: YxkO (Bacillus subtilis subsp. subtilis str. 168) (protein)
chain: MNVPFWTEEHVRATLPERDAESHKGTYGTALLLAGSDDMPGAALLAGLGAMRSGLGKLVIGTSENVIPLIVPVLPEATYWRDGWKKAADAQLEETYRAIAIGPGLPQTESVQQAVDHVLTADCPVILDAGALAKRTYPKREGPVILTPHPGEFFRMTGVPVNELQKKRAEYAKEWAAQLQTVIVLKGNQTVIAFPDGDCWLNPTGNGALAKGGTGDTLTGMILGMLCCHEDPKHAVLNAVYLHGACAELWTDEHSAHTLLAHELSDILPRVWKRFE
Km (purified protein [4]): 6.43 ± 0.49 µM
kcat (purified protein [4]): 0.35 ± 0.01 s⁻¹
kcat (purified protein [5]): 0.35 ± 0.01 s⁻¹
